# Bioassay records deposited in PubChem by several laboratories.
# Insulin prom up = insulin promoter activators in MIN6 cells, imaging, high-content screening, mouse beta cells | MIN6 insulin promoter-GFP reporter; active compounds read high | z-score at 5 µM | 190,000 compounds, 0.3% hits | AID 1625, 2009;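 active means z-score above 3 at 5 µM with at least 500 cells counted in the well; inconclusive means wells under 500 cells, flagged as cytotoxic or low count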
# SKKanGAS inh = S. pyogenes SKKanGAS growth inhibitors in kanamycin, primary screen, streptokinase expression inhibitor project, SKKanGAS strain, BacTiter-Glo luminescence; AID 1662, 2009; 300,000 compounds, 1.3% hits; inhibition, % at 7.5 µM; 6 h;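 active means mean replicate score, as percent of positive control median, at least 50; inconclusive means mean below 50 but one replicate at or above 50; inactive means mean and every replicate below 50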;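 further: strain carries kanamycin resistance gene driven by streptokinase promoter and grows in 40 µg/ml kanamycin; loss of luminescence reflects streptokinase promoter inhibition or plain growth inhibition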
# KCC2 mod = KCC2 cotransporter modulators, thallium flux, primary screen, cell-based, HEK293 KCC2, FluoZin-2 fluorescence, MLSMR | KCC2 cells, thallium flux FluoZin-2 fluorescence | Solute carrier family 12 member 5 (Homo sapiens), Q9H2X9 | B-score of Tl+ flux slope (higher = more flux/activation; lower = inhibition) at 10 µM | 190,000 compounds, 2.2% hits | AID 1456, 2008;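 active means thallium flux slope and its plate-corrected score both differing from the plate sample mean at a set confidence after two filtering rounds, in either direction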;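 further: slope of fluorescence scaled to starting intensity during 10 to 20 s after thallium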
# Rad51 HR inh = human RAD51 strand exchange inhibitors, primary screen, biochemical, fluorescence | hRad51 DNA strand exchange, fluorescence dequenching | DNA repair protein RAD51 homolog 1 (Homo sapiens), Q06609 | 200,000 compounds, 0.085% hits | inhibition, % at 10 µM;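 active means inhibition above 40% at the single screening dose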
# Target sequence (Q06609 whole entry, looked up): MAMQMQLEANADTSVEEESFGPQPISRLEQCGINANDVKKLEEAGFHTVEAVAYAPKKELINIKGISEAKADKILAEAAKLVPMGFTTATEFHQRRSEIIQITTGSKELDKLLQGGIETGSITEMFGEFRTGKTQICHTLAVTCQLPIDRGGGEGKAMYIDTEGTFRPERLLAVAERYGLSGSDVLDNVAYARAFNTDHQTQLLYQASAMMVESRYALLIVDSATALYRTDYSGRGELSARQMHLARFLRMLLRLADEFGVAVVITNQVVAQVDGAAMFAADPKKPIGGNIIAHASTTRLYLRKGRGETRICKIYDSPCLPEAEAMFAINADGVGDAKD
#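 Test system: preformed human Rad51 ssDNA filaments. Compound dosing: single dose, 10 µM final compound. Incubation: filaments 15 min 37 °C, then compound 30 min. Technique: FRET fluorescence dequenching, excitation 485 nm, emission 520 nm. Read-out basis: percent inhibition from fluorescence, normalised to plate control and blank means. Benchmarks: plate controls and plate blanks.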
# WT yeast gro inh = growth inhibition of WT strain, primary screen, mitochondrial fusion inhibitor project, WT and mutant strains, chemical genetic. AID 1362, 2008. mitochondrial fusion phenotypic screen. inhibition, % at 10 µM. 190,000 compounds, 2.1% hits; in the data active means inhibition above about 58%; tested in S. cerevisiae
# Autophagy HCS = autophagy modulators in MEF cells, primary screen, imaging, high-content, MEF GFP-LC3. MEF GFP-LC3 puncta imaging; test concentration mostly 10 µM. calls only at 10 µM (by protocol). 190,000 compounds, 0.98% hits;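 active means percentage of spot-positive cells more than 3 SD above its plate mean, without a fluorescence outlier flag or 80% toxicity; inconclusive means no clear call, values can overlap the other calls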
# KCC2 secondary = KCC2 modulators in sodium-free buffer, confirmation, cell-based, HEK293 KCC2, thallium flux, secondary assay. shares compounds with KCC2 mod. FluoZin2 fluorescence; active compounds read high. normalised thallium flux (F/F0 slope) at 10 µM. 3,700 compounds, 15% hits. AID 1713, 2009;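 active means thallium flux slope above the same plate's solvent-only control mean plus 3 SD; inconclusive means the two replicate wells disagree; inactive means no significant difference from solvent-only control wells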
# KCC2 bumet counter = thallium flux persisting under bumetanide in KCC2 cells, confirmation, counter-screen for KCC2 modulator project, cell-based, HEK293 KCC2, FluoZin2, secondary assay 3; shares compounds with KCC2 mod; 3,700 compounds, 49% hits; normalized thallium flux at 10 µM; HEK293-KCC2 + bumetanide/ouabain; active compounds read high;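 active means thallium entry rate above the same plate's blocked-transporter control wells by more than 3 SD; inconclusive means the two repeat wells disagree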;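 further: raw slope of fluorescence over initial fluorescence between 10 and 20 s after thallium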
# KCC2 sec2 = KCC2 modulators without ouabain present, confirmation, cell-based, HEK293 KCC2, thallium flux, FluoZin2, secondary assay 2; shares compounds with KCC2 mod; thallium flux FluoZin2 fluorescence; actives lie on both sides; F/F0 rise rate, 10–20 s post-thallium; normalized thallium flux at 10 µM; 3,700 compounds, 23% hits;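 active means thallium flux slope more than 3 SD above or below the plate's solvent-only control mean, mostly below; inconclusive means the two repeat wells disagreed; inactive means no significant shift from solvent-only controls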
# HEK counter1 = thallium flux modulation in parental HEK cells, confirmation, counter-screen for KCC2 modulator project, cell-based, counterscreen 1. 3,700 compounds, 46% hits. thallium flux rate (normalised fluorescence) at 10 µM. HEK293 parental cells, thallium flux FluoZin2, ouabain; baseline-ratio fluorescence slope, 10–20 s after thallium. shares compounds with KCC2 mod;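 active means thallium flux rate significantly above the same plate's solvent-only control wells, beyond their mean plus 3 SD; inconclusive means the two replicate wells gave conflicting results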
# KCC2 ouabain = KCC2 inhibitors and activators, ouabain retest, confirmation, HEK-KCC2 cells. shares compounds with KCC2 mod. HEK293-KCC2, thallium flux FluoZin2 fluorescence; bidirectional: low = inhibitor, high = activator. raw Tl+ flux slope (below DMSO = inhibition, above = activation) at 10 µM. 3,700 compounds, 48% hits;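 active means thallium flux slope beyond 3 SD from same-plate DMSO control mean in most replicates, usually higher, sometimes lower; inconclusive means repeat tests gave conflicting results; inactive means no significant difference from controls in most replicates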;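 further: slope of initial-normalized fluorescence between seconds 10 and 20 after thallium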
# HEK counter2 = native HEK Tl+ uptake effects, second counter-screen – HEK cells, counterscreen 2, counter-screen for KCC2 modulator project, confirmation | shares compounds with KCC2 mod | HEK293 parental, thallium flux FluoZin-2 fluorescence slope | 3,700 compounds, 33% hits | thallium flux slope at 10 µM;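 active means thallium flux slope above the same plate's solvent-control mean plus 3 SD in both duplicate wells; inconclusive means duplicate wells that disagreed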;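 further: run without ouabain in cells lacking the KCC2 cotransporter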
# A number is an active result; n = inactive; u = inconclusive; x = no result shown. Sampled rows, rich in hits. Any-hit rate of the full collection: about 4.2%.
SMILES,Insulin prom up,SKKanGAS inh,KCC2 mod,Rad51 HR inh,WT yeast gro inh,Autophagy HCS,KCC2 secondary,KCC2 bumet counter,KCC2 sec2,HEK counter1,KCC2 ouabain,HEK counter2
CC1(C)Cc2c(C#N)c(N3CCN(C(=O)c4ccco4)CC3)nc(Cc3ccccc3)c2CO1,n,n,x,n,n,n,n,n,n,u,0.017,n
CO[C@H]1C[C@@H]2CC[C@@H](C)[C@@](O)(O2)C(=O)C(=O)N2CCCC[C@H]2C(=O)O[C@H]([C@H](C)C[C@@H]2CC[C@@H](O)[C@H](OC)C2)CC(=O)[C@H](C)C=C(C)[C@@H](O)[C@@H](OC)C(=O)[C@H](C)C[C@H](C)C=CC=CC=C1C,n,x,n,x,x,x,n,n,n,n,n,n
C/C(Cl)=C\Cn1c(O)c(N=NC(N)=S)c2cc(Br)ccc21,n,80,36,n,n,n,n,0.029,0.054,0.043,0.062,0.03
CS(=O)(=O)c1cccc(C(=O)N(CCc2ccccc2)Cc2cccs2)c1,x,n,x,x,x,x,x,x,x,x,x,x
Cc1[nH]c(=S)sc1Cc1ccc(Cl)c(Cl)c1,x,n,49,n,n,n,u,0.084,u,0.037,0.048,0.015
CCn1c(=O)c([N+](=O)[O-])c(NC2CCS(=O)(=O)C2)c2ccccc21 (centres undefined),n,n,n,n,x,x,x,x,x,x,x,x
Cc1cc(C(=O)Cn2nc(C(=O)O)c3ccccc3c2=O)c(C)n1-c1ccc(F)cc1,n,n,n,x,n,n,x,x,x,x,x,x
C(=C\c1ccccc1)/CN1CCN(Cc2ccc3c(c2)OCCO3)CC1,n,n,3.4,n,n,n,n,n,n,n,n,n
COc1ccc(C(=O)NC(=S)NNC(=O)COc2ccccc2)cc1,n,88,35,n,n,n,0.023,0.072,u,0.036,0.051,0.021
Cc1cccc2sc(NNC(=O)C3COc4ccccc4O3)nc12 (centres undefined),n,n,10,n,n,n,n,0.043,n,0.017,0.035,0.015
CCOC(=O)c1c(NC(=S)N2CCCCC2)sc2c1CCN(C(=O)OCC)C2,n,n,n,n,x,x,x,x,x,x,x,x
CCOC(=O)C1=C(NC(=S)NC(=O)c2ccccc2)c2ccccc2CC1(C)CC (centres undefined),n,n,5.59,x,70.2,n,u,0.033,n,0.0151,u,n
O=C(NCc1ccccc1)C(=O)Nc1nc(-c2ccccc2)cs1,n,u,27,x,x,x,0.021,0.037,n,0.053,0.039,0.016
O=C(Nc1ccccc1F)N1CCc2ccccc2C1,x,n,x,x,x,x,x,x,x,x,x,x
O=C(CCN1CCOCC1)N/N=C/c1cc([N+](=O)[O-])ccc1OC(F)F,n,n,n,n,n,n,x,x,x,x,x,x
CCOc1ccc(N(CCCCO)C(=S)NC(=O)c2ccc(C)c(Br)c2)cc1,n,n,13,n,n,n,n,0.049,0.044,0.029,0.046,0.033
CC1C(=O)N2CCCc3cc(S(=O)(=O)Nc4ccccc4C(N)=O)cc1c32 (centres undefined),x,n,x,x,x,x,x,x,x,x,x,x
Cc1cccc(C)c1-n1cccc1/C=C1/C(=N)N2C(=NC1=O)SN=C2S(C)(=O)=O,n,n,-4.5,n,n,n,n,n,n,n,0.015,n
CCn1c(Cn2nnc(-c3ccccc3)n2)nnc1SCC(=O)Nc1cccc(C(C)=O)c1,n,n,x,n,n,n,x,x,x,x,x,x
CC(C)Cn1c(SCC(=O)Nc2cccc(S(N)(=O)=O)c2)nc2ccccc2c1=O,n,n,5.7,n,n,n,n,0.018,n,0.0095,u,0.011
Cc1[nH]n(-c2ccccc2)c(=O)c1/C=N/N1C(=O)c2cccc3cccc(c23)C1=O,n,n,24,n,n,n,u,0.02,0.045,0.017,0.032,0.017
Cc1cccc(C)c1Nc1nnc(SCC(=O)c2ccc3c(c2)NC(=O)CO3)s1,n,n,-3.75,n,n,n,n,n,n,n,0.0189,n
Cn1cccc1/C=C1\SC(=S)N(NC(=O)c2cccc(Cl)c2)C1=O,n,x,n,n,n,n,x,x,x,x,x,x
C=CCc1cccc2cc(C(=O)NNC(=O)c3ccncc3)c(=O)oc12,n,n,4.8,n,n,n,n,n,n,n,n,n
COc1cccc(/C=C2\SC(=S)N(NS(=O)(=O)c3ccc(C)cc3)C2=O)c1OC,x,n,x,x,x,x,x,x,x,x,x,x
SMILES,Insulin prom up,SKKanGAS inh,KCC2 mod,Rad51 HR inh,WT yeast gro inh,Autophagy HCS,KCC2 secondary,KCC2 bumet counter,KCC2 sec2,HEK counter1,KCC2 ouabain,HEK counter2
CCOC(=O)N1C2=NC(C(=O)OC)=C(C(=O)OC)[C@@H]3N(Cc4ccccc4)c4ccccc4[C@]23C[C@H]1C(=O)OC,x,n,x,n,x,x,x,x,x,x,x,x
Cc1cccc(N2C(=O)CS/C2=N\NC(=O)c2ccc(Br)cc2)c1C,x,n,7.9,n,n,n,n,0.035,n,0.023,0.034,0.024
CCc1cc(CNC(=O)CC2C(=O)NCCN2Cc2cccc(OC)c2)on1 (centres undefined),n,n,n,n,n,n,x,x,x,x,x,x
COC(=O)C1CCN(C(=O)COC(=O)CCc2nc3ccccc3c(=O)[nH]2)CC1,n,n,4.6,x,n,n,n,n,n,n,n,u
Cn1c(SC(C(=O)Nc2ccc(F)cc2)c2ccccc2)nc2ccccc21 (centres undefined),x,n,n,n,n,n,x,x,x,x,x,x
C=CCNC(=S)NNC(=O)c1ccc(C)c(Cl)c1,n,n,n,n,n,n,x,x,x,x,x,x
C[C@@H](C[C@@H](O)[C@H](O)C(C)(C)O)[C@@H]1CC[C@]2(C)C3=CC[C@H]4C(C)(C)C(=O)CC[C@]4(C)[C@H]3CC[C@@]12C,n,96.3,4.77,n,60.3,n,n,0.0307,n,n,u,n
COc1cc(CNCCNC(=O)c2nonc2N)ccc1OCc1ccc(Cl)cc1,n,n,n,n,n,n,x,x,x,x,x,x
O=C(OC1CCN(c2ncc(C(F)(F)F)cc2Cl)CC1)c1cccc(C(F)(F)F)c1,n,n,n,n,n,n,x,x,x,x,x,x
Cc1cc(C)n(CCN(C)C(=O)C2CCC(=O)N(CCN3CCOCC3)C2)n1 (centres undefined),x,n,x,x,x,x,x,x,x,x,x,x
